ChEMBL document CHEMBL6092224, “The Discovery and Preclinical Profile of ALG-000184, a Prodrug of the Potent Hepatitis B Virus Capsid Assembly Modulator ALG-001075” (J Med Chem, 2024)
The source made the active and inactive calls. The calls are words filed in the database; no cut-off is given here.

Experiments:
[1] = Prodrug conversion in high fat diet-fed Beagle dog assessed as formation of N-(3-cyano-4-fluorophenyl)-4-(2-((3-ethynyloxetan-3-yl)amino)-2-oxoacetyl)-1,3,5-trimethyl-1H-pyrrole-2-carboxamide metabolite at 5 mg/kg, po measured for 96 hrs; format: ADME, organism-based, Canis lupus familiaris; details: in vivo
[2] = Stability in simulated gastric fluid for >=13 hrs; format: physicochemical; details: simulated gi fluid
How it was run: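 Stability tested in simulated gastric fluid containing pepsin and simulated intestinal fluid containing pancreatin.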

[3] = Volume of distribution at steady state in Beagle dog at 1 mg/kg, iv by LC-MS/MS analysis; format: ADME, organism-based, Canis lupus familiaris; details: in vivo, read-out: Vdss
How it was run: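 Fasted males (C57BL6 mice, Sprague−Dawley rats, beagle dogs, cynomolgus monkeys) given a single IV dose of 1 mg/kg in 80% PEG 400 in water. Plasma concentrations measured by LC-MS/MS. Vss derived by noncompartmental analysis using nominal dose and nominal sampling times.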

[4] = Cytotoxicity against human HepG2.117 cells assessed as cell viability upto 50 uM; format: toxicity, cell-based; details: hepg2.117, 50 µM
Mus musculus = assay: Effect on HBeAg level in C57BL/6 mouse infected with AAV-Hepatitis B virus at 15 mg/kg, po bid for 56 days followed by induction of compound washout period for 14 days; format: functional, organism-based; details: time 70.0 day
[5] = Effect on differentiation of human HPC cells upto 10 uM; format: toxicity, cell-based
[6] = Oral bioavailability in Sprague-Dawley rat at 5 mg/kg by LC-MS/MS analysis; format: ADME, organism-based; details: in vivo
How it was run: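 Fasted male C57BL6 mice, Sprague–Dawley rats, beagle dogs, cynomolgus monkeys; single IV dose 1 mg/kg or PO solution 5 mg/kg in 80% PEG 400 in water; plasma concentrations measured, noncompartmental analysis with nominal doses and times; F from PO vs IV AUC.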

[7] = target: Multidrug and toxin extrusion protein 1 (Homo sapiens, UniProt Q96FL8); assay: Inhibition of MATE1 (unknown origin) transfected in HEK293 cells; format: cell-based
How it was run: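 HEK-293 cells transfected with the uptake transporter; uptake of known probe substrates measured with test compound at eight concentrations (0.0229–50.0 μM or 0.0457–100 μM); inhibition at each concentration used to calculate IC50.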

[8] = target: Nuclear receptor subfamily 1 group I member 2 (Homo sapiens, UniProt O75469); assay: Induction of PXR (unknown origin)
MDCKII-MDR1 = assay: Substrate activity at p-gp in MDCKII-MDR1 cells incubated for 150 mins; format: cell-based; details: Canis lupus familiaris
How it was run: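 P-gp substrate test in MDR1-MDCK II and parental MDCK II cells, with or without the P-gp inhibitor GF120918, 150 min incubation. Parent compound run at 2 μM; prodrug at 2, 10 and 100 μM.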

[9] = Half life in Sprague-Dawley rat at 5 mg/kg, po by LC-MS/MS analysis; format: ADME, organism-based; details: in vivo
How it was run: (§1)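 Single dose to fasted male C57BL6 mice, Sprague-Dawley rats, beagle dogs and cynomolgus monkeys, either IV at 1 mg/kg or PO as a solution at 5 mg/kg, in 80% PEG 400 in water. Plasma concentrations were measured by LC-MS/MS. PK parameters come from noncompartmental analysis using nominal doses and nominal sampling times.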

[10] = Ratio of drug concentration in blood to plasma in rat at 5 uM incubated for 60 mins; format: ADME, cell-free
How it was run: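 Compound at 5 μM in whole blood of each species, 37 ± 1 °C for 60 min; blood-to-plasma ratio and red blood cell partitioning determined.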

[11] = Cmax in C57BL/6J mouse at 5 mg/kg, po by LC-MS/MS analysis; format: ADME, organism-based; details: in vivo; how it was run: as §1
[12] = Tmax in Sprague-Dawley rat at 5 mg/kg, po by LC-MS/MS analysis; format: ADME, organism-based; details: in vivo
How it was run: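 Fasted males (C57BL6 mice, Sprague−Dawley rats, beagle dogs, cynomolgus monkeys) given a single oral solution dose of 5 mg/kg in 80% PEG 400 in water. Plasma sampled over time, analysed by LC-MS/MS. Noncompartmental analysis used nominal doses and nominal sampling times.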

Chain of Multidrug and toxin extrusion protein 1 (Q96FL8 whole entry): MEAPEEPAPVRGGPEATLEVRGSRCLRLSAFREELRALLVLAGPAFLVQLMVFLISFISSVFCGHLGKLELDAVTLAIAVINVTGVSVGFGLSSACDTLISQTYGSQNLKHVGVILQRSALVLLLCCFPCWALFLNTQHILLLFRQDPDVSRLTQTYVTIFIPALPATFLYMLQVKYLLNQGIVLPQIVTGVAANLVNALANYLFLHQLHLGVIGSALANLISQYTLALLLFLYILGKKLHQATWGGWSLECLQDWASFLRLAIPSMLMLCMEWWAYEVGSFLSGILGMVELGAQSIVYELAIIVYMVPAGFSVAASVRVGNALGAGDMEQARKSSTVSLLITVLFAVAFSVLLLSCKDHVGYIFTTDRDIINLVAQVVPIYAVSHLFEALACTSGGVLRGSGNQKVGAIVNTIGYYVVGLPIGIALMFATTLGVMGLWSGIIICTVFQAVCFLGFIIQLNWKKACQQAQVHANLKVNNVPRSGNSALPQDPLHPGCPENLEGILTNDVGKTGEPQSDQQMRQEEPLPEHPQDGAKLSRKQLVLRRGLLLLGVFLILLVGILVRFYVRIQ
Chain of Nuclear receptor subfamily 1 group I member 2 (O75469 whole entry): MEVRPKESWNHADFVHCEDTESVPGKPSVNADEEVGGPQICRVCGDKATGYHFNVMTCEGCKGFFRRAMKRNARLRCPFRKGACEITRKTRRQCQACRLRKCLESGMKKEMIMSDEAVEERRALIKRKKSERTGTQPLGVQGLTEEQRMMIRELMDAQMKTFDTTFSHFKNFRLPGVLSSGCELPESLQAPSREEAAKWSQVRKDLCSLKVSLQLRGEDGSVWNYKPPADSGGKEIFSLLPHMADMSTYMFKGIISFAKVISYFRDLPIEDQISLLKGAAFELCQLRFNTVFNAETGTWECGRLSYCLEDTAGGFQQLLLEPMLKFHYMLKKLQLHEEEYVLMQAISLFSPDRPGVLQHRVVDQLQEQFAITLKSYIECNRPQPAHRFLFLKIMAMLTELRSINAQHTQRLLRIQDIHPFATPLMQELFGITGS

| Drug metabolism [1] | Stability [2] | Compound | Vd [3] [L/kg] | Activity [4] | Activity (Mus musculus) | Activity [5] | bioavailability [6] [%] | IC50 [7] [µM] | Activity [8] | Activity (MDCKII-MDR1) | half-life [9] [h] | blood plasma ratio at 1 h, 5 µM [10] | Cmax [11] [µg/mL] | Tmax [12] [h] |
| --- | --- | --- | --- | --- | --- | --- | --- | --- | --- | --- | --- | --- | --- | --- |
| metabolite_detected | Stable | C#CC1(N(COP(=O)([O-])[O-])C(=O)C(=O)c2c(C)c(C(=O)Nc3ccc(F)c(C#N)c3)n(C)c2C)COC1.[Na+].[Na+] |  |  |  |  |  |  |  |  |  |  |  |  |
|  |  | C#CC1(NC(=O)C(=O)c2c(C)c(C(=O)Nc3ccc(F)c(C#N)c3)n(C)c2C)COC1 | 1.03 | Non-toxic | inactive | Non-toxic | 62.8 | > 11.8 | Not_active | Active | 2.17 | 0.72 | 2.29 | 1.67 |
